CFTR F508del cor: CFTR F508del correction in bronchial cells | AID 720511 | actives 0.36% (n = 350,000) | activity (quench increase), % at 7.58 µM | CFBE cells, YFP halide quenching; stimulated with forskolin plus potentiator P3; % fluorescence drop versus neutral controls;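 active means mean added fluorescence quench of at least 8% versus neutral control, with both replicates also reaching 8%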;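 further: cells transiently co-express mutant CFTR-F508del with the halide-sensitive YFP; corrector assay measuring rescue of mutant channel to the surface after 24 h compound exposure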
Statin myotox sup: protects C2C12 myotubes from simvastatin toxicity; ATP luminescence, 48 h; scaled: DMSO 0, geranylgeraniol control 100; rescue of ATP level, % at 7.49 µM; AID 602340; actives 0.78% (n = 330,000);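 active means mean ATP rescue above about 67%, or every replicate alone reaching that limit, limit read from the data, passing the limit was not always enough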;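 further: myotubes were challenged with 10 µM simvastatin during compound exposure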
DENV2 CPE: protects cells from dengue virus 2 cytopathic effect | DENV2-infected cells, cytopathic effect rescue, plate reader | CPE inhibition, % at 9.99 µM | actives 1.7% (n = 350,000); in the data active means CPE inhibition above about 20%, passing the limit was not always enough; tested in BHK-21 cells
ERp5 inh: blocks human ERp5 reductase activity on insulin. Q15084. ERp5 insulin aggregation, absorbance 650 nm, 90 min. inhibition, % at 9.99 µM. actives 0.05% (n = 350,000);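 active means mean replicate inhibition above about 25%, with every replicate also reaching it, limit read from the data, passing the limit was not always enough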
Target sequence (Q15084 whole entry, looked up): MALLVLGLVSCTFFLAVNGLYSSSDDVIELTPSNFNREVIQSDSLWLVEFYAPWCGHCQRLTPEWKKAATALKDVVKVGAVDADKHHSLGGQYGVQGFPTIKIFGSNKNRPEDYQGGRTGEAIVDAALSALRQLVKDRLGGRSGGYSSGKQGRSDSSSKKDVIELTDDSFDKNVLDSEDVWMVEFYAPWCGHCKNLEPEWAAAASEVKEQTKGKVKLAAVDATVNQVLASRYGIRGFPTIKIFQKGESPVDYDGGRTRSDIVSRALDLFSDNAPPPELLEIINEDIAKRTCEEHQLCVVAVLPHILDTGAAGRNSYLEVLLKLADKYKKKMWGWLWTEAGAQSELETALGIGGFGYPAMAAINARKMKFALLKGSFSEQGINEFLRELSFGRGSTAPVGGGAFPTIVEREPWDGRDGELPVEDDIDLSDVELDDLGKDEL
PDI turbidity: PDI (human) enzyme inhibition. AID 588391. P07237. inhibition, % at 10 µM. PDI insulin aggregation turbidity, A650, 90 min. actives 0.052% (n = 350,000);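 active means mean inhibition across replicates of 30% or more, whatever share of single replicates reach that level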
Cneo AK release: causes C. neoformans cell lysis | actives 0.2% (n = 360,000) | adenylate kinase release luminescence, 4 h; normalised: neutral wells 0, clomiphene wells 100 | lysis activity, % at 15 µM;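 active means mean lysis activity across replicates of at least 80%, whatever share of replicates individually reach that level; inactive means mean lysis activity below 80%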
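Assay system: C. neoformans cells. Amount: yeast cell density of 5 × 10^6 cells/mL. Technique: AK luminescence. Buffer or medium: YPD. Times: static 4 h at 37 °C with compound, 1 h detection. Dosing: single-point compound dose. Read-out: lysis from increased AK signal.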
Numbers stand for hits; ! = not confirmed by another sample. Hits are enriched below; roughly 2.3% of the tested compounds scored in any of these assays.

What do the screens show for `COc1ccc(C2NC(c3ccc(OC)c(OC)c3OC)C(C)C(=O)C2C)c(OC)c1OC` (stereo not drawn)?
Statin myotox sup: 86; PDI turbidity: inactive; Cneo AK release: inactive

What do the screens show for `C[C@H](CO)N1C[C@H](C)[C@H](CN(C)C(=O)Nc2cccc(F)c2)Oc2ncc(C#CCN(C)C)cc2C1=O`?
CFTR F508del cor: inactive; Statin myotox sup: inactive; DENV2 CPE: inactive; ERp5 inh: inactive; Cneo AK release: 97

How did CN(C)C(=O)c1cccc(-c2ccc([C@@H]3[C@@H](C#N)N(C(=O)C4CCC4)[C@@H]3CO)cc2)c1 do in these assays?
CFTR F508del cor: inactive; Statin myotox sup: inactive; DENV2 CPE: 26; ERp5 inh: inactive; Cneo AK release: inactive

What do the screens show for `O=C(CN1CCOCC1)N1CCCCN2[C@H](C1)[C@H](c1ccc(C#Cc3ccccc3F)cc1)[C@@H]2CO`?
CFTR F508del cor: inactive; Statin myotox sup: inactive; DENV2 CPE: 43; ERp5 inh: inactive; Cneo AK release: inactive

Results for COc1ccc(CN(C)C[C@H]2Oc3ccc(NC(=O)C4CC4)cc3C(=O)N([C@H](C)CO)C[C@@H]2C)cc1 ?
CFTR F508del cor: inactive; Statin myotox sup: inactive; DENV2 CPE: inactive; ERp5 inh: inactive; Cneo AK release: inactive

Results for C[C@H](CO)N1C[C@H](C)[C@H](CN(C)C(=O)c2ccc(F)cc2)Oc2cc(-c3cccc(C#N)c3)ccc2S1(=O)=O ?
CFTR F508del cor: inactive; Statin myotox sup: inactive; DENV2 CPE: inactive; ERp5 inh: inactive; Cneo AK release: inactive

How did COCCn1c(C)cc(C(=O)CSc2nc3ccccc3o2)c1C do in these assays?
Statin myotox sup: 85.4; PDI turbidity: inactive; Cneo AK release: inactive

How did COc1ccc(C(=O)C[C@@H]2OC[C@H](C(C)C)N2S(=O)(=O)c2ccc(C)cc2)cc1OC do in these assays?
CFTR F508del cor: inactive; DENV2 CPE: inactive; ERp5 inh: inactive

What do the screens show for `CCNC(=O)C[C@@H]1CC[C@@H](NC(=O)C2CCOCC2)[C@H](CO)O1`?
CFTR F508del cor: inactive; Statin myotox sup: inactive; DENV2 CPE: inactive; ERp5 inh: inactive; Cneo AK release: inactive

Results for COc1cccc(C2NC(=S)NC(C)=C2C(C)=O)c1 (stereo not drawn) ?
CFTR F508del cor: inactive; DENV2 CPE: 57; ERp5 inh: inactive

Results for C[C@H]1CN([C@@H](C)CO)S(=O)(=O)c2ccc(-c3cccc(C#N)c3)cc2O[C@@H]1CN(C)Cc1cccc(F)c1 ?
CFTR F508del cor: inactive; Statin myotox sup: inactive; DENV2 CPE: inactive; ERp5 inh: inactive; Cneo AK release: inactive

How did Cc1noc(C)c1NC(=O)N(C)C[C@H]1Oc2c(NC(=O)Nc3ccc4c(c3)OCO4)cccc2C(=O)N([C@H](C)CO)C[C@@H]1C do in these assays?
CFTR F508del cor: inactive; Statin myotox sup: 83!; DENV2 CPE: inactive; ERp5 inh: inactive; PDI turbidity: inactive; Cneo AK release: inactive

How did C[C@@H]1CN([C@H](C)CO)C(=O)Cc2cc(NC(=O)Cc3ccccc3)ccc2O[C@@H]1CN(C)C(=O)Nc1ccc2c(c1)OCO2 do in these assays?
CFTR F508del cor: inactive; Statin myotox sup: inactive; DENV2 CPE: 28; ERp5 inh: inactive; Cneo AK release: inactive

Results for Cc1cccc(NCC(=O)N/N=C/c2cccc(Br)c2)c1 ?
CFTR F508del cor: inactive; DENV2 CPE: inactive; ERp5 inh: inactive; PDI turbidity: inactive

Results for C[C@@H]1CN([C@H](C)CO)C(=O)c2cc(NC(=O)c3ccncc3)ccc2O[C@H]1CN(C)Cc1ccccc1 ?
CFTR F508del cor: inactive; Statin myotox sup: inactive; DENV2 CPE: inactive; ERp5 inh: inactive; Cneo AK release: inactive

How did C[C@H](CO)N1C[C@H](C)[C@@H](CN(C)C(=O)CCC(F)(F)F)OCCCC[C@H](C)Oc2ccc(NC(=O)NC3CCCCC3)cc2C1=O do in these assays?
CFTR F508del cor: inactive; DENV2 CPE: inactive; ERp5 inh: inactive; Cneo AK release: inactive

What do the screens show for `COc1ccc(-c2oc(=O)c3cc(OC)c(OC)cc3c2/C=C/c2ccc([N+](=O)[O-])cc2)cc1`?
CFTR F508del cor: inactive; Statin myotox sup: inactive; ERp5 inh: inactive; PDI turbidity: inactive; Cneo AK release: inactive

How did Nc1c2c(nc3ccccc13)CCCC2 do in these assays?
CFTR F508del cor: 16!; Statin myotox sup: inactive; DENV2 CPE: inconclusive; ERp5 inh: inactive; PDI turbidity: inactive; Cneo AK release: inactive

What do the screens show for `CO[C@H]1CN(C)C(=O)c2cc(NS(C)(=O)=O)ccc2OC[C@H](C)N(Cc2ccccn2)C[C@@H]1C`?
CFTR F508del cor: inactive; Statin myotox sup: inactive

What do the screens show for `O=C(CSc1cnc2ccccc2n1)c1ccc(F)cc1`?
CFTR F508del cor: inactive; Statin myotox sup: inactive; DENV2 CPE: 32.6; ERp5 inh: inactive; PDI turbidity: inactive

What do the screens show for `N#Cc1cc2cc3c(cc2nc1N1CCCCC1)OCCO3`?
Statin myotox sup: inactive; PDI turbidity: inactive; Cneo AK release: inactive

How did CC(C)(C)c1ccc(-c2nc(C#N)c(NCCCn3ccnc3)o2)cc1 do in these assays?
CFTR F508del cor: inconclusive; Statin myotox sup: inactive; DENV2 CPE: inactive; ERp5 inh: inactive; PDI turbidity: inactive; Cneo AK release: inactive

What do the screens show for `O=C(NC1CCCC1)[C@H]1[C@H](CO)[C@H]2Cn3c(ccc(-c4ccccc4)c3=O)[C@@H]1N2CCc1ccccc1`?
Statin myotox sup: inactive; DENV2 CPE: inactive; ERp5 inh: inactive; Cneo AK release: inactive

Results for C[C@@H]1CCCCO[C@H](CN(C)C(=O)Cc2ccccc2)[C@H](C)CN([C@@H](C)CO)C(=O)c2cc(NC(=O)C3CCCCC3)ccc2O1 ?
CFTR F508del cor: inactive; DENV2 CPE: inactive; Cneo AK release: inactive

What do the screens show for `COC(=O)c1ccc2nc(C3CCCCC3)c(Cc3ccccc3OC)n2c1`?
CFTR F508del cor: inactive; DENV2 CPE: 20.3; ERp5 inh: inactive

Results for CC(C)NC(=O)Nc1ccc2c(c1)CC(=O)N([C@H](C)CO)C[C@@H](C)[C@@H](CN(C)Cc1ccc(C(=O)O)cc1)O2 ?
CFTR F508del cor: inactive; Statin myotox sup: inactive; DENV2 CPE: 68; ERp5 inh: inactive; Cneo AK release: inactive

How did COC(=O)CCCC(=O)N1CCOCCN(C(=O)CCCC(=O)OC)CCOCC1 do in these assays?
Statin myotox sup: 110; PDI turbidity: inactive; Cneo AK release: inactive
